Test results taken from ChEMBL document CHEMBL2413007, “Synthesis of polysubstituted benzofuran derivatives as novel inhibitors of parasitic growth” (Bioorg Med Chem, 2013).

Assays:
[1] = tested on: Trypanosoma brucei gambiense; experiment: Antitrypanosomal activity against Trypanosoma brucei gambiense Feo bloodstream form after 72 hrs by fluorescence assay; assay type: functional, organism-based
Method in brief: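 Bloodstream forms of strain Feo grown in HMI9 with 10% FCS, 37 °C, 5% CO₂. Log-phase cells harvested by centrifugation (3000g) and used at once, seeded at 3 × 10⁴ cells/ml. Inhibitor concentration series, final DMSO ≤1%. Resazurin added after 72 h (final 45 µM), fluorescence (ex 530/em 590 nm) read 4 h later. Inhibition relative to untreated parasites; triplicates, experiment repeated twice.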

Plasmodium falciparum = experiment: Antiplasmodial activity against erythrocytic stages of chloroquine-resistant Plasmodium falciparum FcB1/Columbia incubated for 24 hrs followed by [3H]-hypoxanthine addition measured after 24 hrs by liquid scintillation spectrometry; assay type: functional, organism-based
Method in brief: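 Asynchronous FcB1/Colombia cultured on human erythrocytes in RPMI 1640 + 8% heat-inactivated human serum, 37 °C, 3% CO₂/6% O₂/91% N₂. DMSO stocks 10 mM, two-fold serial dilutions; 1% parasitaemia, 1% final haematocrit. 24 h drug exposure, then 0.5 µCi [³H]-hypoxanthine per well, 24 h more; freeze-thaw, filter harvest, scintillation counting versus untreated same-plate control. IC50 from concentration–response curve; mean ± SD of several independent experiments; chloroquine control.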

Row | Compound | IC50 [1] | IC50 (Plasmodium falciparum)
1 | CCOc1ccc2ccccc2c1C(=O)Oc1cccc2oc(-c3ccc(OC)cc3)cc12 | 7.7 µM | > 50 µM
2 | COc1ccc(C(=O)c2c(-c3ccc(OC)cc3)oc3cccc(O)c23)cc1 | 7.7 µM | > 25 µM
3 | COc1ccc(-c2cc3c(OC(=O)c4cccc5ccccc45)cccc3o2)cc1 | 14.9 µM | > 50 µM
4 | COc1ccc(-c2cc3c(OC(=O)c4ccc([N+](=O)[O-])cc4)cccc3o2)cc1 | 1.7 µM | > 50 µM
5 | COc1ccc(-c2oc3ccccc3c2C(=O)c2ccccc2)cc1 | 21.2 µM | > 50 µM
6 | N=C(N)c1ccc(OCCCCCOc2ccc(C(=N)N)cc2)cc1 [PENTAMIDINE] | 0.011 µM | –
7 | O=C(Oc1cccc2oc(C3CC3)cc12)c1ccc([N+](=O)[O-])cc1 | 12.2 µM | > 50 µM
8 | COc1ccc(-c2oc3cccc(O)c3c2C(=O)c2cccc3ccccc23)cc1 | 4.2 µM | > 50 µM
9 | O=C(Oc1cccc2oc(-c3ccccc3)cc12)c1cccc2ccccc12 | 21.3 µM | > 25 µM
10 | O=C(c1ccc([N+](=O)[O-])cc1)c1c(-c2ccccc2)oc2ccccc12 | > 50 µM | > 50 µM
11 | COc1ccc(-c2cc3c(OC(=O)c4c(O)cc(OC)cc4OC)cccc3o2)cc1 | > 50 µM | 7.9 µM
12 | O=C(c1ccccc1)c1c(-c2ccccc2)oc2ccccc12 | 15.5 µM | > 50 µM
13 | CCOc1ccc2ccccc2c1C(=O)Oc1cccc2oc(C3CC3)cc12 | 6.4 µM | > 25 µM
14 | COc1ccc(-c2oc3cccc(OC)c3c2C(=O)c2ccc(OC(=O)C(C)(C)C)c(OC)c2)cc1 | 8.4 µM | > 50 µM
15 | COc1ccc(C(=O)c2c(-c3ccc(OC)cc3)oc3cccc(OC)c23)cc1 | 8.3 µM | > 25 µM
16 | CCOc1ccc2ccccc2c1C(=O)Oc1cccc2oc(-c3ccccc3)cc12 | 6.7 µM | > 50 µM
17 | O=C(Oc1cccc2oc(C3CC3)cc12)c1cccc2ccccc12 | 12.6 µM | > 50 µM
18 | O=C(Oc1cccc2oc(-c3ccccc3)cc12)c1ccc(Cl)cc1 | 1.6 µM | > 25 µM
19 | COc1ccc(-c2oc3ccccc3c2C(=O)c2ccc([N+](=O)[O-])cc2)cc1 | > 50 µM | > 50 µM
20 | COc1ccc(C(=O)c2c(C3CC3)oc3cccc(O)c23)cc1 | 3.7 µM | > 50 µM

Row | Compound | IC50 [1] | IC50 (Plasmodium falciparum)
21 | COc1ccc(-c2oc3cccc(OC)c3c2C(=O)c2ccccc2)cc1 | 11.8 µM | > 50 µM
22 | COc1ccc(-c2oc3cccc(OC)c3c2C(=O)c2ccc(Cl)cc2)cc1 | 5.5 µM | > 50 µM
23 | COc1ccc(-c2cc3c(OC(=O)c4ccc(Cl)cc4)cccc3o2)cc1 | 1.5 µM | > 25 µM
24 | COc1ccc(-c2oc3cccc(O)c3c2C(=O)c2ccccc2)cc1 | 6.5 µM | > 25 µM
25 | O=C(c1cccc2ccccc12)c1c(C2CC2)oc2cccc(O)c12 | 4.6 µM | > 50 µM
26 | COc1ccc(C(=O)Oc2cccc3oc(-c4ccc(OC)cc4)cc23)cc1 | 1.8 µM | 11.2 µM
27 | COc1ccc(-c2cc3c(OC(=O)c4ccccc4)cccc3o2)cc1 | 3.2 µM | > 25 µM
28 | O=C(Oc1cccc2oc(C3CC3)cc12)c1ccccc1 | 14.7 µM | > 50 µM
29 | CCOc1ccc2ccccc2c1C(=O)c1c(-c2ccc(OC)cc2)oc2cccc(O)c12 | 1.5 µM | > 25 µM
30 | COc1ccc(-c2oc3cccc(OC)c3c2C(=O)c2cccc3ccccc23)cc1 | 12.4 µM | > 50 µM
31 | O=C(c1ccccc1)c1c(C2CC2)oc2ccccc12 | 20.9 µM | > 50 µM
32 | O=C(Oc1cccc2oc(-c3ccccc3)cc12)c1ccc([N+](=O)[O-])cc1 | 1.8 µM | > 25 µM
33 | COc1ccc(-c2oc3cccc(OC)c3c2C(=O)c2c(OC)cc(OC)cc2OC)cc1 | > 50 µM | > 50 µM
34 | Cc1cc(C)cc(-c2cc3c(OC(=O)c4ccccc4)cccc3o2)c1 | 2 µM | 6 µM
35 | O=C(Oc1cccc2oc(C3CC3)cc12)c1ccc(Cl)cc1 | 7.1 µM | > 50 µM
36 | CCOc1ccc2ccccc2c1C(=O)c1c(C2CC2)oc2cccc(O)c12 | 2 µM | > 25 µM
37 | COc1ccc(-c2oc3ccccc3c2C(=O)c2c(O)cc(OC)cc2OC)cc1 | 6.7 µM | > 25 µM
38 | COc1ccc(C(=O)Oc2cccc3oc(C4CC4)cc23)cc1 | 2.7 µM | > 50 µM
39 | COc1ccc(C(=O)Oc2cccc3oc(-c4ccccc4)cc23)cc1 | 1.7 µM | > 25 µM
40 | O=C(Oc1cccc2oc(-c3ccccc3)cc12)c1ccccc1 | 14 µM | > 25 µM
